Data taken from ChEMBL document CHEMBL4715833, “Design, synthesis, in-vitro, in-vivo and in-silico studies of pyrrolidine-2,5-dione derivatives as multitarget anti-inflammatory agents” (Eur J Med Chem, 2020).
pIC50: −log10 of the molar value.

What was measured:
[1] = Acute toxicity in Swiss albino mouse assessed as changes in central nervous system at 1000 mg/kg, ip administered as single dose measured after 4 hrs; format: organism-based; conditions: in vivo
Method in brief: (§1)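 Swiss albino mice of either sex (30-35 g), kept at 22-25 °C on a 12 h light/dark cycle with free food and water. Single i.p. dose; controls received normal saline 10 mL/kg. Animals were watched at random for allergic or abnormal behavioural signs during the first 4 h.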

[2] = target: T1, Prostaglandin G/H synthase 1 (Ovis aries, UniProt P05979); assay: Inhibition of sheep COX1 using arachidonic acid as substrate preincubated for 5 mins followed by substrate addition and measured after 5 mins by UV-visible spectrophotometric method
T1 sequence (P05979 whole entry): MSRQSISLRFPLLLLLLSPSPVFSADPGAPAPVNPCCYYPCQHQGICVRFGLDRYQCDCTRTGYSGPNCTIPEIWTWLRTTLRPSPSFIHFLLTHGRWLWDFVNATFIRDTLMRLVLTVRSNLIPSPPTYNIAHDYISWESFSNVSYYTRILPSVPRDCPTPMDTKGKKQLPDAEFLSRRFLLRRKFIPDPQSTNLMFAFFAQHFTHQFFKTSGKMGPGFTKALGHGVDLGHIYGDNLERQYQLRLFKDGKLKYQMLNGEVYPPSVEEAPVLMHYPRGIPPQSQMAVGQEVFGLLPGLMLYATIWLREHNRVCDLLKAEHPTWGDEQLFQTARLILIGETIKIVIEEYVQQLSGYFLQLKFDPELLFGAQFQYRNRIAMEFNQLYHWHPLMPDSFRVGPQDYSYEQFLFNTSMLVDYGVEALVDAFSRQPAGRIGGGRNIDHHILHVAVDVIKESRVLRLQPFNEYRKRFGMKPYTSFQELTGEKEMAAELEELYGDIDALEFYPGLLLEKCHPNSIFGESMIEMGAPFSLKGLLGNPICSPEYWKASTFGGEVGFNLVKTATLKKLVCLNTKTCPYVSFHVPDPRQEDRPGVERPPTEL
Method in brief: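 Enzymes activated for 5 min on ice with cofactor solution of 0.9 mM glutathione, hematin and 0.24 mM TMPD in 0.1 M Tris-HCl pH 8.0; COX-2 at 300 units/ml. Reaction started with 30 mM arachidonic acid stock, run 5 min, absorbance read at 570 nm. IC50 taken from inhibition-vs-concentration plots as means of three determinations. SI = IC50(COX-1)/IC50(COX-2).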

Mus musculus [3] = assay: Antiinflammatory activity against carrageenan-induced paw edema in Swiss mouse assessed as inhibition of paw edema at 50 mg/kg administered 30 mins prior to carrageenan challenge and measured after 3 hrs by […]-method (reference value: 11.41 +/- 3.069%); format: functional; conditions: time 3.5 hrs
[4] = Acute toxicity in Swiss albino mouse assessed as change in clinical sign of eyes at 1000 mg/kg, ip administered as single dose measured after 4 hrs; format: organism-based; conditions: in vivo; method in brief: as §1
Mus musculus [5] = assay: Antiinflammatory activity against carrageenan-induced paw edema in Swiss mouse assessed as inhibition of paw edema at 100 mg/kg administered 30 mins prior to carrageenan challenge and measured after 3 hrs by […]-method (reference value: 11.41 +/- 3.069%); format: functional; conditions: time 3.5 hrs
Mus musculus [6] = assay: Antiinflammatory activity against carrageenan-induced paw edema in Swiss mouse assessed as inhibition of paw edema at 25 mg/kg administered 30 mins prior to carrageenan challenge and measured after 5 hrs by […]-method (reference value: 7.31 +/- 3.204%); format: functional; conditions: time 5.5 hrs
Mus musculus [7] = assay: Antiinflammatory activity in ip dosed leukotriene-induced paw edema in Balb/c mouse assessed as inhibition of paw edema administered 1 hr prior to leukotriene challenge and measured up to 5 hrs; format: functional, organism-based; conditions: time 2-6 hrs
Method in brief: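 BALB/c mice of either sex (30–35 g), 8 per group, dosed i.p. with 10% DMSO, reference drug or compound (100 mg/kg). After 1 h, subplantar irritant: PGE2 0.01 µg/ml, bradykinin 20 µg/ml, histamine 0.1 ml of 1 mg/ml, or leukotriene 10 µg/ml.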

[8] = Acute toxicity in Swiss albino mouse assessed as tremor at 1000 mg/kg, ip administered as single dose measured after 4 hrs; format: organism-based; conditions: in vivo; method in brief: as §1
[9] = Acute toxicity in Swiss albino mouse assessed as change in clinical sign of mucus membrane at 1000 mg/kg, ip administered as single dose measured after 4 hrs; format: organism-based; conditions: in vivo; method in brief: as §1
[10] = target: T2, Polyunsaturated fatty acid 5-lipoxygenase (Homo sapiens, UniProt P09917); assay: Inhibition of recombinant human 5LOX expressed in baculovirus infected Sf insect cells using linoleic acid as substrate preincubated for 5 mins followed by substrate addition
T2 sequence (P09917 whole entry): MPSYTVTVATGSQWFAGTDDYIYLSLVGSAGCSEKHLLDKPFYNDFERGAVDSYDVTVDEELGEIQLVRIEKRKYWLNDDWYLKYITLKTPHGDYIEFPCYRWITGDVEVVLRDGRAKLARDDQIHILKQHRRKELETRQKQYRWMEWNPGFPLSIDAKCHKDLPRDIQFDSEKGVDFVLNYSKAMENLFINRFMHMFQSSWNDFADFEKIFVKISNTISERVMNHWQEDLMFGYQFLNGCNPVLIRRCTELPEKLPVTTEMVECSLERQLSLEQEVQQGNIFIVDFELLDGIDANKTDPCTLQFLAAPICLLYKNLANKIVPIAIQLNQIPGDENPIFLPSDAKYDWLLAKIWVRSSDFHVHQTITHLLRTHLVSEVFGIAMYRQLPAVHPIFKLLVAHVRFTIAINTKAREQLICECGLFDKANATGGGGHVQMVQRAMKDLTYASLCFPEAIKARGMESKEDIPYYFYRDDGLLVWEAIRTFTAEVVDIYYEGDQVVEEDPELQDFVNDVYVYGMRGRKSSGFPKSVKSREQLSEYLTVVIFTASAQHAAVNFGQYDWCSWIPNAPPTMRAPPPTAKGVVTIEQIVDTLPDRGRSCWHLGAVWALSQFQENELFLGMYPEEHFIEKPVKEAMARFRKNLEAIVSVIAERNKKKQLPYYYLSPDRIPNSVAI

Mus musculus [11] = assay: Antiinflammatory activity against carrageenan-induced paw edema in Swiss mouse assessed as inhibition of paw edema at 50 mg/kg administered 30 mins prior to carrageenan challenge and measured after 4 hrs by […]-method (reference value: 14.46 +/- 1.568%); format: functional; conditions: time 4.5 hrs
[12] = Acute toxicity in Swiss albino mouse assessed as mortality at 1000 mg/kg, ip administered as single dose measured after 24 hrs; format: organism-based; conditions: in vivo
Method in brief: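 Swiss albino mice of either sex (30-35 g), housed at 22-25 °C with 12 h light/dark and free food and water. Single i.p. dose; the saline control got 10 mL/kg. Deaths were counted 24 h after dosing. Dose table lists groups of 8 male and 8 female mice given 5 to 2000 mg/kg.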

[13] = Acute toxicity in Swiss albino mouse assessed as clinical changes in respiratory rate at 1000 mg/kg, ip administered as single dose measured after 4 hrs; format: organism-based; conditions: in vivo; method in brief: as §1
Mus musculus [14] = assay: Antiinflammatory activity against carrageenan-induced paw edema in Swiss mouse assessed as inhibition of paw edema at 25 mg/kg administered 30 mins prior to carrageenan challenge and measured after 4 hrs by […]-method (reference value: 14.46 +/- 1.568%); format: functional; conditions: time 4.5 hrs
[15] = Acute toxicity in Swiss albino mouse assessed as change in gait at 1000 mg/kg, ip administered as single dose measured after 4 hrs; format: organism-based; conditions: in vivo; method in brief: as §1

Cc1ccc(C(=O)CC2CC(=O)N(c3ccc(S(N)(=O)=O)cc3)C2=O)cc1 (stereo not given)
Activity [1]: Non-Toxic | pIC50 [2]: 4.51 | inhibition in vivo at 50 mg/kg (Mus musculus [3]): 54.2% | Activity [4]: Non-Toxic | inhibition in vivo at 100 mg/kg (Mus musculus [5]): 61.6% | inhibition in vivo at 25 mg/kg (Mus musculus [6]): 56.6% | inhibition (Mus musculus [7]): Dose-dependent effect | Activity [8]: Non-Toxic | Activity [9]: Non-Toxic | pIC50 [10]: 6.07 | inhibition in vivo at 50 mg/kg (Mus musculus [11]): 57.3% | Activity [12]: Non-Toxic | Activity [13]: Non-Toxic | inhibition in vivo at 25 mg/kg (Mus musculus [14]): 54.2% | Activity [15]: Non-Toxic

O=C1CCCCC1C1CC(=O)N(Cc2ccccc2)C1=O (stereo not given)
Activity [1]: Non-Toxic | pIC50 [2]: 4.20 | inhibition in vivo at 50 mg/kg (Mus musculus [3]): 41.1% | Activity [4]: Non-Toxic | inhibition in vivo at 100 mg/kg (Mus musculus [5]): 51.6% | inhibition in vivo at 25 mg/kg (Mus musculus [6]): 23.4% | inhibition (Mus musculus [7]): Dose-dependent effect | Activity [8]: Non-Toxic | Activity [9]: Non-Toxic | pIC50 [10]: 4.44 | inhibition in vivo at 50 mg/kg (Mus musculus [11]): 44.5% | Activity [12]: Non-Toxic | Activity [13]: Non-Toxic | inhibition in vivo at 25 mg/kg (Mus musculus [14]): 27.8% | Activity [15]: Non-Toxic
